Activity calls are given as the source filed them. The calls are words filed in the database; no cut-off is given here.
Experiments:
Protein smoothened = Protein smoothened (Mus musculus, UniProt P56726); test: Inhibition of Smo-mediated Hh signalling pathway in mouse Shh Light2 cells by Gli-luciferase reporter gene assay; assay type: cell-based
Method in brief: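 Light II cells (NIH-3T3 stably carrying a Gli-responsive firefly luciferase reporter plus a Renilla luciferase vector), seeded in 96-well plates and treated. Firefly/Renilla activity in the lysates read by dual luciferase assay on a luminometer. IC50 is the mean ± SD of three separate experiments.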

Medulloblastoma cell = test: Antiproliferative activity against mouse medulloblastoma cells isolated from Ptch+/- p53-/- mouse measured after 72 hrs by MTS assay; assay type: functional
Method in brief: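 Medulloblastoma cells from Ptch+/-;p53-/- allografts in nude mice, minced and collagenase-digested, grown in Neurobasal A with B-27, EGF 20 ng/ml, bFGF 20 ng/ml, nonessential amino acids and N-acetyl cysteine 60 µg/ml. Seeded in 96-well plates, treated 72 h, viability read by MTS; mean ± SD.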

[1] = molecular target: Protein smoothened (Homo sapiens) (UniProt Q99835); test: Antagonist activity at wild-type Smo (unknown origin) expressed in mouse Shh Light2 cells assessed as suppression of Gli-mRNA expression measured after 36 hrs by dual luciferase reporter gene assay; assay type: cell-based; settings: in the assay text read “Gli-luciferase activity” for “Gli-mRNA expression”
Method in brief: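 Light II cells transfected with wild-type Smo plasmid to drive Gli-luciferase, exposed to compound for 36 h, then harvested for dual luciferase reporter assay. Mean ± SD.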

[2] = molecular target: Voltage-gated inwardly rectifying potassium channel KCNH2 (Homo sapiens, UniProt Q12809); test: Inhibition of human ERG
[3] = Cytotoxicity against human KB cells; assay type: toxicity, cell-based
[4] = molecular target: Protein smoothened (Homo sapiens) (UniProt Q99835); settings: HEK293, 5 uM
[5] = molecular target: Protein smoothened (Homo sapiens) (UniProt Q99835); settings: HEK293, 5 uM; remark: listed apart in the source
[6] = Cytotoxicity against mouse L1210 cells by MTT assay; assay type: functional, cell-based
HEK293 = test: Inhibition of TNF-alpha stimulated NFkappaB transactivation in HEK293 cells at 20 uM measured after 24 hrs by dual luciferase reporter gene assay; assay type: cell-based; settings: Homo sapiens
Method in brief: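 HEK293 cells stimulated with TNF-α and treated for 24 h, then lysed for dual luciferase reporter analysis of NF-κB activity. Mean ± SD.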

Protein smoothened, sequence (P56726 whole entry): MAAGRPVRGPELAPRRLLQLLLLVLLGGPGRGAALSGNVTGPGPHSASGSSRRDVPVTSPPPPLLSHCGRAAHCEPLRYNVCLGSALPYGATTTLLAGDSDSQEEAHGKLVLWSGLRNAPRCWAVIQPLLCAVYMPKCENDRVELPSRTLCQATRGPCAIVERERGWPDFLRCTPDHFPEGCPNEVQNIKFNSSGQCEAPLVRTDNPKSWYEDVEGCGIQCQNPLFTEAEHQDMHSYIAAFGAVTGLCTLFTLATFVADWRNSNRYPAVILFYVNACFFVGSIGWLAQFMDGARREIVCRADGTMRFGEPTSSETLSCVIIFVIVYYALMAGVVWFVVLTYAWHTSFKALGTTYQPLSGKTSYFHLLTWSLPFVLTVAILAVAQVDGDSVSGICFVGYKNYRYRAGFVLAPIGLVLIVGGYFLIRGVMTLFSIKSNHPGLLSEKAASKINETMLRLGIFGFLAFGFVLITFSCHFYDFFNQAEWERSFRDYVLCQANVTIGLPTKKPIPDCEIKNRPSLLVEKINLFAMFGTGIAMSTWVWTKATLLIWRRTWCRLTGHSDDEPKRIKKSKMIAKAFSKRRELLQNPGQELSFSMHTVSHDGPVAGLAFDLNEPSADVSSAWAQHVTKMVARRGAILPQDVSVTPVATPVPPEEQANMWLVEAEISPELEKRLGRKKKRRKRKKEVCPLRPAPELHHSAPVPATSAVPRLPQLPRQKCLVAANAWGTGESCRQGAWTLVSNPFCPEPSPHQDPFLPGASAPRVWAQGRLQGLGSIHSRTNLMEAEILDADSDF
Protein smoothened (Homo sapiens), sequence (Q99835 whole entry): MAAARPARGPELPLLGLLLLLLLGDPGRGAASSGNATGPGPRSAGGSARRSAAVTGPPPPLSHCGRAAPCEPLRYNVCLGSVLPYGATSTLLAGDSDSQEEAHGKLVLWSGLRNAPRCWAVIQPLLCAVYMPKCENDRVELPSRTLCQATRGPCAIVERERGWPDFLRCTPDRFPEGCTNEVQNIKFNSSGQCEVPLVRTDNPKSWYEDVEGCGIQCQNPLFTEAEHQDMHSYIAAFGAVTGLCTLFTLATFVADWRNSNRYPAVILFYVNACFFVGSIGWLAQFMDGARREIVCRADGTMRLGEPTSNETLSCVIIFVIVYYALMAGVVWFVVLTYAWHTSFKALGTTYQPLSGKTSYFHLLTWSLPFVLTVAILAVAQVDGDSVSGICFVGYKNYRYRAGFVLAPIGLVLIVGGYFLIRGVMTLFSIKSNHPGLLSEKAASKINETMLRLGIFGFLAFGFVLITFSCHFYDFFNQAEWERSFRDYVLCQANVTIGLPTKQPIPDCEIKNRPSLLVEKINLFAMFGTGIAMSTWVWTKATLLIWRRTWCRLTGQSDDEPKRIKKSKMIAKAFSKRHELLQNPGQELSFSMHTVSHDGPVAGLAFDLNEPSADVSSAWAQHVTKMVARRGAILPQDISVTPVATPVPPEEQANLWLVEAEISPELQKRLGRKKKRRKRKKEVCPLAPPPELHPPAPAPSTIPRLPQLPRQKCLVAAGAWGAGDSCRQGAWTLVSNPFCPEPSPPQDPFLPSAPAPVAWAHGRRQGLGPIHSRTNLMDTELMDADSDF
Voltage-gated inwardly rectifying potassium channel KCNH2, sequence (Q12809 whole entry): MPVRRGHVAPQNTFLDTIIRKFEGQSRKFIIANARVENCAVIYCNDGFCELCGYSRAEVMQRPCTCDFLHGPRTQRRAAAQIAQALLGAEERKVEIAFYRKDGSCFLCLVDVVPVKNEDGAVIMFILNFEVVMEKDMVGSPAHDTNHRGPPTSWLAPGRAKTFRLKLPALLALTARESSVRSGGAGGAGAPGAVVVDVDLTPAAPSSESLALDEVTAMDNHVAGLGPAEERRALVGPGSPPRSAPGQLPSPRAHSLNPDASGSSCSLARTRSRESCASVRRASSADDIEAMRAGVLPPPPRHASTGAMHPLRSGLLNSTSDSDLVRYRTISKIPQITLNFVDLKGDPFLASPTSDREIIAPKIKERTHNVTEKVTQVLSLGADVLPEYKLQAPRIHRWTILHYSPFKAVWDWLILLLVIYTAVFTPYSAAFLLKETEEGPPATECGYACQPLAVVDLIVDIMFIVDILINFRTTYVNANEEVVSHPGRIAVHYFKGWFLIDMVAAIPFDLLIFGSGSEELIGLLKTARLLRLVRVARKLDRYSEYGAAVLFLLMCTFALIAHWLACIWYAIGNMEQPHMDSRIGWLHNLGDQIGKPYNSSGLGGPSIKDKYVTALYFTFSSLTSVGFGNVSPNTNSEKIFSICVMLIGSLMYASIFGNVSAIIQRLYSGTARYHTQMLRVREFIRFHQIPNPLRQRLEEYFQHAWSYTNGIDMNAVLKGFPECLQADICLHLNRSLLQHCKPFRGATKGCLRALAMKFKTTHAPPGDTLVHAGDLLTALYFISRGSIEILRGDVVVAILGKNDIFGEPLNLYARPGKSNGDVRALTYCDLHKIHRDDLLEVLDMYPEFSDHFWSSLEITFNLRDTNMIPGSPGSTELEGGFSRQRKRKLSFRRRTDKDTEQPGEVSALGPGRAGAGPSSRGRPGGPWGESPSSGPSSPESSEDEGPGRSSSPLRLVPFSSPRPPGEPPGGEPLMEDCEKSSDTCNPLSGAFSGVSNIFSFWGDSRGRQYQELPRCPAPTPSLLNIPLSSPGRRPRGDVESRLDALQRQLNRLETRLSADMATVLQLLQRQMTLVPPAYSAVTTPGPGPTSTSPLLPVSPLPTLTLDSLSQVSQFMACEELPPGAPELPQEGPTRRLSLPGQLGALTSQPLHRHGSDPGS

Row | SMILES | IC50 (Protein smoothened) [nM] | also measured
1 | Cc1ccc2c(n1)[C@H]([C@@H](C)C(=O)Nc1cccc(-c3ccc(OC(F)(F)F)cc3)c1C)CC[C@H]2C | 1000 | –
2 | C[C@@H]1CC[C@@H]([C@@H](C)C(=O)Nc2ccc(Cl)c(-c3ccccn3)c2)[C@H]2CC(=O)CC[C@H]21 | 290 | –
3 | Cc1ccc2c(n1)[C@H]([C@@H](C)C(=O)Nc1ccc(Cl)c(-c3nnc(-c4ccnn4C)s3)c1)CC[C@H]2C | 265 | –
4 | C[C@H]1[C@@H](CC(=O)Nc2ccc(Cl)c(-c3ccccn3)c2)O[C@@H]2O[C@@]3(C)CC[C@H]4[C@H](C)CC[C@@H]1[C@@]24O3 | 184 | –
5 | Cc1ccc2c(n1)[C@H]([C@@H](C)C(=O)Nc1ccc(Cl)c(-c3ccc(N4C[C@@H](C)O[C@@H](C)C4)cn3)c1)CC[C@H]2C | > 1000 | –
6 | Cc1ccc2c(n1)[C@H]([C@@H](C)C(=O)Nc1ccc(Cl)c(-c3nc4cc(OC(F)(F)F)ccc4n3C)c1)CC[C@H]2C | 84.5 | –
7 | Cc1ccc2c(n1)[C@H]([C@@H](C)C(=O)Nc1ccc(Cl)c(-c3nc(C4CC4)no3)c1)CC[C@H]2C | 220 | –
8 | C[C@@H]1CC[C@@H]2[C@]34OO[C@](C)(CC[C@@H]13)OC4O[C@]2(C)C(=O)Nc1ccc(Cl)c(-c2ccccn2)c1 (stereo not given in full) | 180 | –
9 | CS(=O)(=O)c1ccc(C(=O)Nc2ccc(Cl)c(-c3ccccn3)c2)c(Cl)c1 | – | Activity (Medulloblastoma cell): Dose-dependent effect; inhibition [1]: Dose-dependent effect
10 | Cc1ccc2c(n1)[C@H]([C@@H](C)C(=O)Nc1ccc(Cl)c(-c3ccccn3)c1)CC[C@H]2C | 212 | IC50 [2]: > 15000 nM; IC50 [3]: 15000 nM
11 | C[C@@H]1CC[C@@H]([C@@H](C)C(=O)Nc2ccc(Cl)c(-c3ccccn3)c2)[C@H]2Cc3c(c4ccccc4n3C)C[C@H]21 | 476 | –
12 | C[C@@H]1CC[C@@H]([C@@H](C)C(=O)Nc2ccc(Cl)c(-c3ccccn3)c2)C2=CC(=O)CC[C@H]21 | > 1000 | –
13 | CC1=C2C[C@H]3[C@@H](CC=C4C[C@@H](O)CC[C@@]43C)[C@@H]2CC[C@]12O[C@@H]1C[C@H](C)CN[C@H]1[C@H]2C | – | inhibition [4]: Active; inhibition [5]: Active
14 | Cc1ccc2c(n1)[C@H]([C@@H](C)C(=O)Nc1ccc(Cl)c(-c3nc4ccccc4s3)c1)CC[C@H]2C | 282 | –
15 | C[C@H]1[C@@H](O[C@@H](C#N)c2ccc(Br)cc2)O[C@@H]2O[C@@]3(C)CC[C@H]4[C@H](C)CC[C@@H]1[C@@]24OO3 | – | IC50 [6]: 10 nM
16 | Cc1ccc(S(=O)(=O)/C=C/C#N)cc1 | – | inhibition (HEK293): Active

— ChEMBL document CHEMBL3864137, “Design, Synthesis, and Pharmacological Evaluation of 2-(2,5-Dimethyl-5,6,7,8-tetrahydroquinolin-8-yl)-N-aryl Propanamides as Novel Smoothened (Smo) Antagonists” (J Med Chem, 2016)
